The text below walks through data of ChEMBL document CHEMBL4024746, “Nonpyrogenic Molecular Adjuvants Based on norAbu-Muramyldipeptide and norAbu-Glucosaminyl Muramyldipeptide: Synthesis, Molecular Mechanisms of Action, and Biological Activities in Vitro and in Vivo” (J Med Chem, 2017).

Activity calls are given as the source filed them. No cut-off for these calls is given here.

For data set [1], the system named is Oryctolagus cuniculus. Kind of data set: Toxicity in New Zealand albino rabbit assessed as necrosis at site of application at 100 nmol/kg, sc using liposomal formulation measured up to 2 months post dose. The following applies: in vivo. In kind it is organism-based.
Data set [2] deals with Oryctolagus cuniculus. Description: Toxicity in Chinchilla rabbit assessed as skin irritation at 100 nmol/kg, iv using micellar formulation measured up to 2 months post dose. The following applies: in vivo. In kind it is organism-based.
Data set [3] deals with Oryctolagus cuniculus. Kind of data set: Toxicity in New Zealand albino rabbit assessed as weight loss at 100 nmol/kg, sc using liposomal formulation measured up to 2 months post dose. The format is organism-based. The following applies: in vivo.
For data set [4], the target named is Nucleotide-binding oligomerization domain-containing protein 2 (Homo sapiens) (UniProt Q9HC29). Description: Agonist activity at human NOD2 receptor expressed in mouse Raw-Blue reporter cells at 10 uM after 48 hrs by SEAP reporter gene assay. In kind it is cell-based. The gist of the method:
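RAW 264.7-derived RAW-Blue cells carrying an NF-κB/AP-1-inducible SEAP reporter, exposed to compounds at 10 μM for 48 h. Colorimetric SEAP read-out at 650 nm. MDP serves as positive control. ANOVA with Dunnett's test versus untreated cells and versus MDP.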

The test system of data set [5] is Oryctolagus cuniculus. Kind of data set: Toxicity in New Zealand albino rabbit assessed as behavioral changes at 100 nmol/kg, sc using liposomal formulation measured up to 2 months post dose. In kind it is organism-based. Particulars: in vivo.
Data set [6] concerns Oryctolagus cuniculus. Kind of data set: Toxicity in Chinchilla rabbit assessed as necrosis at site of application at 100 nmol/kg, iv using micellar formulation measured up to 2 months post dose. Particulars: in vivo. In kind it is organism-based.
Data set [7] addresses NACHT, LRR and PYD domains-containing protein 3 (Homo sapiens, UniProt Q96P20). Description: Agonist activity at NLRP3 in human […] cells assessed as induction of LPS-induced IL-1beta secretion by HEK-Blue reporter cell based assay. The gist of the method:
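THP1-Null cells stimulated with compounds; mature IL-1β released is detected with HEK-Blue IL-1β cells through SEAP reporter activity in the supernatant, read colorimetrically with QUANTI-Blue. ATP serves as positive standard. Untreated HEK-Blue IL-1β cells serve as negative control; comparison by ANOVA with Dunnett's test.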

Data set [8] concerns Oryctolagus cuniculus. Kind of data set: Pyrogenic activity in New Zealand albino rabbit assessed as change in maximum body temperature at 100 nmol/kg, sc using liposomal formulation measured at 30 mins time intervals for 9 to 24 hrs (reference value: 0.2 degC). The format is toxicity, organism-based. Particulars: in vivo. A digest of the protocol: (§1)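 Standard rabbit pyrogenicity test, three animals per group, iv or modified sc application of free (micellar) or liposomal formulations. Maximum temperature rise (+ΔTmax) summed per group; sum below 1.1 °C classed as nonpyrogenic. Temperature followed a further 24 h for delayed pyrogenicity.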

In data set [9] the test system is Oryctolagus cuniculus. Kind of data set: Toxicity in Chinchilla rabbit assessed as weight loss at 100 nmol/kg, iv using micellar formulation measured up to 2 months post dose. In kind it is organism-based. Particulars: in vivo.
Data set [10] deals with T1, Nucleotide-binding oligomerization domain-containing protein 1 (Homo sapiens) (UniProt Q9Y239).
T1 sequence (whole entry): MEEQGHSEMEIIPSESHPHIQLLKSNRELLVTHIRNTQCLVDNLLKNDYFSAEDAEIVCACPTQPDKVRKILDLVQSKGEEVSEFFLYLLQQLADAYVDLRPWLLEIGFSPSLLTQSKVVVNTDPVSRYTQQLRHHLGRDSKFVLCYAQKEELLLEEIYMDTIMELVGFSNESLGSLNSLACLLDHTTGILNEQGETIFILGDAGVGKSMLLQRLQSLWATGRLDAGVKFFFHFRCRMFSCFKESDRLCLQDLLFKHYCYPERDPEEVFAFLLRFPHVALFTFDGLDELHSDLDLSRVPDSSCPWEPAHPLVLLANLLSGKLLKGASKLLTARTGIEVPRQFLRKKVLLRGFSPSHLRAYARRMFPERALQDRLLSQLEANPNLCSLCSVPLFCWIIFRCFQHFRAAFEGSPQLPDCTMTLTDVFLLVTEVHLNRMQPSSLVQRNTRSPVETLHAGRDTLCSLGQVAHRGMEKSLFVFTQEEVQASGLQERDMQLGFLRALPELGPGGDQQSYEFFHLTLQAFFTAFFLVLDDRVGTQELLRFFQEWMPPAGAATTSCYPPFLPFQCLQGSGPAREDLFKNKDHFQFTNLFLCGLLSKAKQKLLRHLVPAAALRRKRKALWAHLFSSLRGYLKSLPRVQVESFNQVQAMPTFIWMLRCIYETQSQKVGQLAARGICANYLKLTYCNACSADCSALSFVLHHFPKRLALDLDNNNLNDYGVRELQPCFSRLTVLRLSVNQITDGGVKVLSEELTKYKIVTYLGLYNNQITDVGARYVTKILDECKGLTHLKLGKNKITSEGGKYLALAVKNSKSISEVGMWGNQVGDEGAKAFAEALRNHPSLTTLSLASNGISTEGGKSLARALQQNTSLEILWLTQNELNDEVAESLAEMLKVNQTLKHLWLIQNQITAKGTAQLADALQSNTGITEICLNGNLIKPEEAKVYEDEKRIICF
Kind of data set: Agonist activity at human NOD1 receptor expressed in HEK-Blue reporter cells at 10 uM after 48 hrs by SEAP reporter gene assay. In kind it is cell-based. A digest of the protocol:
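HEK293 cells cotransfected with human NOD1 and an NF-κB/AP-1-inducible SEAP reporter, exposed to compounds at 10 μM for 48 h. SEAP is read at 650 nm with QUANTI-Blue. Diaminopimelic acid derivatives serve as NOD1 positive controls. Dunnett's test is used versus untreated cells.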
A general note: In a reporter assay the amount or activity of a reporter protein is the signal.

Data set [11] has as its system Oryctolagus cuniculus. Description: Pyrogenic activity in Chinchilla rabbit assessed as change in maximum body temperature at 100 nmol/kg, iv using micellar foemulation measured at 30 mins time intervals. In kind it is toxicity, organism-based. The following applies: in vivo, 0.5 h. The gist of the method:
as §1

Data set [12] concerns Oryctolagus cuniculus. Description: Toxicity in Chinchilla rabbit assessed as behavioral changes at 100 nmol/kg, iv using micellar formulation measured up to 2 months post dose. The format is organism-based. The following applies: in vivo.
The target in data set [13] is Nucleotide-binding oligomerization domain-containing protein 2 (Homo sapiens) (UniProt Q9HC29). Description: Agonist activity at human NOD2 receptor expressed in mouse Raw-Blue reporter cells at 10 uM after 48 hrs in presence of gefitinib by SEAP reporter gene assay. The format is cell-based.
For data set [14] the target is unchanged. Kind of data set: Agonist activity at human NOD2 receptor expressed in mouse Raw-Blue reporter cells at 10 uM after 24 hrs in presence of GSK717 by SEAP reporter gene assay.
Data set [15] concerns Mus musculus. Kind of data set: Immuno-stimulatory activity in ICR mouse assessed as induction of GM-progenitor cell proliferation in serum at […], sc using liposomal formulation measured after 6 hrs. The format is functional, organism-based. A digest of the protocol: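 Female ICR mice, 3 months old, four per group, given liposomal preparations sc at 100 nmol per dose in 200 μL. Serum collected 6 h later and added to cultured granulocyte–monocyte progenitors. GM-CFU colonies counted, with serum-free cells as baseline. Dunnett's test is used versus the infusion-solution control.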

Data set [16] deals with Oryctolagus cuniculus. Description: Toxicity in New Zealand albino rabbit assessed as skin irritation at 100 nmol/kg, sc using liposomal formulation measured up to 2 months post dose. The format is organism-based. Particulars: in vivo.

Sequence of Nucleotide-binding oligomerization domain-containing protein 2 (Homo sapiens) (Q9HC29 whole entry, the tested form may be a part): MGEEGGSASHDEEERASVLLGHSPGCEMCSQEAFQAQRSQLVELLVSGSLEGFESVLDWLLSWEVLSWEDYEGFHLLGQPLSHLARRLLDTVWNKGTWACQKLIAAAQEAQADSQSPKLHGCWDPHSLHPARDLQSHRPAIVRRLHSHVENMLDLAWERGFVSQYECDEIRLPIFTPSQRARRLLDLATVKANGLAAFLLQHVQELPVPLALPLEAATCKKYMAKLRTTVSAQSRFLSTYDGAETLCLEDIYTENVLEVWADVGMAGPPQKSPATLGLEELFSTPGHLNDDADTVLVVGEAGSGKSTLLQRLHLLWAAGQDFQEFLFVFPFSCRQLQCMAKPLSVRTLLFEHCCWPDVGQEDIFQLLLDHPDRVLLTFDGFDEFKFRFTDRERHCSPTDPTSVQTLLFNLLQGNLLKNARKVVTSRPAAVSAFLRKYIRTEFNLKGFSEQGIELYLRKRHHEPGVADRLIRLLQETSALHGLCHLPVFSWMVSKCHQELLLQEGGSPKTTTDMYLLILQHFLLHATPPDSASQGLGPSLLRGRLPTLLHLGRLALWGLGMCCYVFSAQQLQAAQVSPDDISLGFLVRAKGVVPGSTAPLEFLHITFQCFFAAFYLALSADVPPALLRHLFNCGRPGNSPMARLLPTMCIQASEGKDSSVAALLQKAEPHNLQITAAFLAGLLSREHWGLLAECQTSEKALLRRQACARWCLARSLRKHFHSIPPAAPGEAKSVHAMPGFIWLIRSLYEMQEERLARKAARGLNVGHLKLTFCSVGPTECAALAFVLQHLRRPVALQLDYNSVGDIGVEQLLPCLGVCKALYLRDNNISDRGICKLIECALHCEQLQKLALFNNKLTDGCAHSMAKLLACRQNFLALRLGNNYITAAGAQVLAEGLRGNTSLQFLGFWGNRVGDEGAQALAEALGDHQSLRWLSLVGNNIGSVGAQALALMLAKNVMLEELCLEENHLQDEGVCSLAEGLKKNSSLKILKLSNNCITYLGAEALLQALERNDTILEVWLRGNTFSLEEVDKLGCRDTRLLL
Sequence of NACHT, LRR and PYD domains-containing protein 3 (Q96P20 whole entry, the tested form may be a part): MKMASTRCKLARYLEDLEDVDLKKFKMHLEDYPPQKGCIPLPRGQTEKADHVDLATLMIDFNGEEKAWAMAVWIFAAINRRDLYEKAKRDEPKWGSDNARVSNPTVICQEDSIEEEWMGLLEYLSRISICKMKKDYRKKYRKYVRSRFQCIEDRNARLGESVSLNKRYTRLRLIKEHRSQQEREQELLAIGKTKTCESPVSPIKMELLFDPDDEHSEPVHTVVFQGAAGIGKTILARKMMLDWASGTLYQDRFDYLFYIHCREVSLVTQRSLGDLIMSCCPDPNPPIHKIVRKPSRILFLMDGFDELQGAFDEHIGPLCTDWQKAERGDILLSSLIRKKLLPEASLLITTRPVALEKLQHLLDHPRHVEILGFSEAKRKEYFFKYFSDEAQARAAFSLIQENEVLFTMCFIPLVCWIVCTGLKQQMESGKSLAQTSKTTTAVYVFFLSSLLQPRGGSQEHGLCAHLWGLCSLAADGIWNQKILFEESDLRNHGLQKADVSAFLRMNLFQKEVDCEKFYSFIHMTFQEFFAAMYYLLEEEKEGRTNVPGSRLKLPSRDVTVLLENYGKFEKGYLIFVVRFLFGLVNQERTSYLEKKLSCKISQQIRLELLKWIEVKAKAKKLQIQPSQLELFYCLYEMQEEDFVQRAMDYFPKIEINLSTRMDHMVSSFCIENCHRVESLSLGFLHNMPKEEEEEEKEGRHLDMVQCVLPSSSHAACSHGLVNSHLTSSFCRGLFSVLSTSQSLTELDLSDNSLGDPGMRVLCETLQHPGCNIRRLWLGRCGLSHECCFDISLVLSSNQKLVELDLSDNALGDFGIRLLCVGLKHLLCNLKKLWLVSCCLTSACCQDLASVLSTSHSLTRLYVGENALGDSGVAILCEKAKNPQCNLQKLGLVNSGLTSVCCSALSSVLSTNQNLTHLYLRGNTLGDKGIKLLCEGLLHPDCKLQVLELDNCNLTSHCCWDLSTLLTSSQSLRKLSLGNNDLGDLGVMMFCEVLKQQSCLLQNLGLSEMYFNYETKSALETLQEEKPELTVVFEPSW

Take `CCCCCCCCCCCCCCC(CCCCCCCCCCCCCC)C(=O)OC[C@H]1OC(O)[C@H](NC(C)=O)[C@@H](OCC(=O)N[C@@H](CC)C(=O)N[C@H](CCC(=O)O)C(N)=O)[C@@H]1O` (stereo partly specified): the Activity result in [1] is reported as “Non-Toxic”; in [2], “Non-Toxic”; in [3] it was “Non-Toxic”; in data set [5], “Non-Toxic”; in data set [6], “Non-Toxic”; in data set [7] it was “Active”. Also, the Activity entry in data set [9], in [12] and in data set [16] was “Non-Toxic” each time. Moreover, the result in [4] and in data set [15] was Active. The figures for the deltaT in data set [8] and in data set [11] were 0.5 °C and 0.6 °C, respectively. Also, the result in data set [10], in [13] and in [14] was inactive.

Regarding `C[C@H](NC(=O)[C@@H](C)O[C@H]1[C@H](O)[C@@H](CO)OC(O)[C@@H]1NC(=O)CO)C(=O)N[C@H](CCC(=O)O)C(N)=O` (stereo partly specified), the result in [4] was Active.

Take `CCCCCCCCCCCCCCCCCC(=O)OC[C@H]1OC(O)[C@H](NC(C)=O)[C@@H](OCC(=O)N[C@@H](CC)C(=O)N[C@H](CCC(=O)O)C(N)=O)[C@@H]1O` (stereo partly specified): the Activity result in [1] is “Non-Toxic”; in [2] it was “Non-Toxic”; in data set [3] it was “Non-Toxic”; in data set [5], “Non-Toxic”; in data set [6] it was “Non-Toxic”; in data set [7], “Active”. For the same molecule, the Activity entry in [9], in data set [12] and in [16] was “Non-Toxic” throughout. The result in data set [4] and in [15] was Active. Moreover, the deltaT in data set [8] and in data set [11] was 0.6 °C in each case. The outcome in data set [10], in data set [13] and in data set [14] was inactive.

Turning to `C[C@H](N)C(=O)N[C@H](CCC(=O)NC12CC3CC(CC(C3)C1)C2)C(N)=O`, the result in data set [4] was inactive.

With `CCCCCCCCCCCCCCCCCC(=O)N[C@H]1[C@H](O[C@H]2[C@H](OCC(=O)N[C@@H](CC)C(=O)N[C@H](CCC(=O)O)C(N)=O)[C@@H](NC(C)=O)C(O)O[C@@H]2CO)O[C@H](CO)[C@@H](O)[C@@H]1O` (stereo partly specified), the Activity result in [1] was “Non-Toxic”; in [2], “Non-Toxic”; in data set [3] it was “Non-Toxic”; in [5], “Non-Toxic”; in [6] it was “Non-Toxic”; in data set [7], “Active”. The Activity entry in data set [9], in data set [12] and in data set [16] was “Non-Toxic” in each case. Also, the result in [4] and in data set [15] was Active. Moreover, the deltaT in data set [8] was 0.4 °C; in data set [11], 0.5 °C. The result in [10], in data set [13] and in [14] was inactive.

Regarding `CCCCCCCCCCCCCCC(CCCCCCCCCCCCCC)C(=O)NCCCC[C@H](NC(=O)CC[C@@H](NC(=O)[C@H](CC)NC(=O)CO[C@H]1[C@H](O[C@@H]2O[C@H](CO)[C@@H](O)[C@H](O)[C@H]2NC(C)=O)[C@@H](CO)OC(O)[C@@H]1NC(C)=O)C(N)=O)C(=O)O` (stereo partly specified), the Activity result in data set [1] is recorded as “Non-Toxic”; in data set [2], “Non-Toxic”; in [3], “Non-Toxic”; in data set [5] it was “Non-Toxic”; in [6], “Non-Toxic”; in data set [7], “Active”. For the same molecule, the Activity entry in data set [9], in data set [12] and in data set [16] was “Non-Toxic” in each case. The result in data set [4] and in [15] was Active. Also, the deltaT is 0.5 °C in data set [8] and 0.4 °C in data set [11]. Besides, the outcome in [10], in [13] and in [14] was inactive.

On to `CCCCCCCCCCCCCCCCCC(=O)NCCCC[C@H](NC(=O)CC[C@@H](NC(=O)[C@H](CC)NC(=O)CO[C@H]1[C@H](O)[C@@H](CO)OC(O)[C@@H]1NC(C)=O)C(N)=O)C(=O)O` (stereo partly specified), for which the Activity result is “Non-Toxic” in data set [1]; “Non-Toxic” in data set [2]; “Non-Toxic” in data set [3]; “Non-Toxic” in [5]; “Non-Toxic” in data set [6]; “Active” in data set [7]. For the same molecule, the Activity result in [9], in data set [12] and in data set [16] was “Non-Toxic” throughout. Besides, the outcome in data set [4] and in data set [15] was Active. The deltaT in [8] came out at 0.5 °C; in [11] it was 0.4 °C. Besides, the outcome in [10], in data set [13] and in data set [14] was inactive.

As to `Nc1ncnc2c1ncn2[C@@H]1O[C@H](COP(=O)(O)OP(=O)(O)OP(=O)(O)O)[C@@H](O)[C@H]1O` [ADENOSINE TRIPHOSPHATE], in data set [7], the result was Active.

`CCCCCCCCCCCCCCCCCC(=O)OC[C@H]1OC(O)[C@H](NC(C)=O)[C@@H](O[C@H](C)C(=O)N[C@@H](C)C(=O)N[C@H](CCC(=O)O)C(N)=O)[C@@H]1O` (stereo partly specified): the result in data set [4] was Active. Moreover, the outcome in data set [13] and in data set [14] was inactive.
